Measured values published in ChEMBL document CHEMBL3244154, “Synthesis of 1-deaza-6-thioguanosine and 1-deaza-6-(methylthio)guanosine” (1978).
≈ marks a conversion by molar mass, not a printed value. Calls of active or inactive are those of the source. The rule behind the calls is not given here.

Experiments:
KB [1] = assay: Cytotoxicity against human KB cells; format: functional; settings: read-out: ED50 (the source's name)
In short: (§1)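 Growth inhibition of cultured cells. Activity is expressed as ED50 in μg/mL.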

L1210 [2] = assay: Antitumor activity against mouse L1210 cells assessed as increase in life span administered from day 1 to day 9 relative to control; format: functional; parameters: concentration or dose not given beside the values
In short: (§2)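 In vivo assay in mice bearing leukemia L1210, dosed on days 1–9. Read-out is percent increase in life span of treated leukemic mice over untreated leukemic controls.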

[3] = Cytotoxicity against human Hep2 cells; format: functional; settings: HEp-2, read-out: ED50 (the source's name); in short: as §1
HEp-2 = assay: Cytotoxicity against human Hep2 cells in presence of 5-amino-1H-imidazole-4-carboxamide; format: functional, cell-based
L1210 [4] = assay: Antitumor activity against mouse L1210 cells assessed as increase in life span at 14 to 75 mg/kg administered from day 1 to day 9 relative to control; format: functional, organism-based
L1210 [5] = assay: Antitumor activity against mouse L1210 cells assessed as increase in life span at 33 mg/kg administered from day 1 to day 9 relative to control; format: functional; in short: as §2
KB [6] = assay: Cytotoxicity against human KB cells in presence of 5-amino-1H-imidazole-4-carboxamide; format: functional, cell-based

In the case of `Nc1cc(Cl)c2ncn([C@@H]3O[C@H](CO)[C@@H](O)[C@H]3O)c2n1`, the EC50 (KB [1]) is reported as greater than 22 µg/mL, the Activity (L1210 [2]) is reported as less than 15% and the EC50 [3] is reported as greater than 22 µg/mL.
With `CSc1cc(NC(C)=O)nc2[nH]cnc12` the EC50 (KB [1]) was greater than 22 µg/mL, the Activity (L1210 [2]) was less than 15% and the EC50 [3] was greater than 22 µg/mL.
Molecule `CSc1cc(N)nc2c1ncn2[C@@H]1O[C@H](CO)[C@@H](O)[C@H]1O` has an EC50 (KB [1]) greater than 22 µg/mL, an Activity (L1210 [2]) of less than 15% and an EC50 [3] greater than 22 µg/mL.
Molecule `Nc1cc(S)c2ncn([C@@H]3O[C@H](CO)[C@@H](O)[C@H]3O)c2n1` has an EC50 (KB [1]) greater than 22 µg/mL, an Activity (L1210 [2]) of less than 15% and an EC50 [3] greater than 22 µg/mL.
For `CSc1cc(N)nc2[nH]cnc12`, the EC50 (KB [1]) was greater than 22 µg/mL, the Activity (L1210 [2]) was less than 15% and the EC50 [3] was greater than 22 µg/mL.
`Cc1ccc(S(=O)(=O)/N=c2\cc(Cl)c3ncn4c3n2C[C@H]2O[C@@H]4[C@@H]3OC(C)(C)O[C@@H]32)cc1` showed an EC50 (KB [1]) greater than 22 µg/mL, an Activity (L1210 [2]) of less than 15% and an EC50 [3] greater than 22 µg/mL.
In the case of `Nc1cc(Cl)c2nc[nH]c2n1`, the Activity (HEp-2) is reported as “Active”, the EC50 (KB [1]) is reported as 1 µg/mL (≈ 5.93 µM) and the Activity (L1210 [4]) is reported as “Active”. For the same molecule, the Activity (L1210 [5]) was 79%, the Activity (KB [6]) was “Active” and the EC50 [3] was 0.3 µg/mL (≈ 1.78 µM).
Molecule `CC(=O)Nc1cc(Cl)c2nc[nH]c2n1` has an EC50 (KB [1]) greater than 22 µg/mL, an Activity (L1210 [2]) of less than 15% and an EC50 [3] greater than 22 µg/mL.
